This is a sample that favours compounds with a hit; in the whole collection about 3.7% have one here.
B2AR ag – agonists of human beta-2 adrenergic receptor inducing internalization. P07550. Am2.2-beta2AR cells, FAP receptor internalization, flow cytometry. response, % (no concentration beside the values). 0.43% of 340,000 active. AID 504454;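 active means response above a set limit, near 3 SD of response in nonfluorescent compounds, cut at about 42% in these data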
Mdm2-MdmX inh – inhibitors of human Mdm2/MdmX interaction; 3% of 330,000 active; AID 485346; SaOS-2 split-luciferase Mdm2/MdmX complementation, luminescence; inhibition, % at 8 µM; O15151+Q00987;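 active means inhibition of at least 50% at 8 µM in the primary screen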
Dynein transport – dynein cargo transport inhibition; 3617.4 mouse cells, GR-EGFP nuclear translocation imaging; test concentration mostly 20 µM; stimulated with dexamethasone, 1 µM; hits give low values; z-score, hits read low; 0.47% of 220,000 active; AID 1381;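 active means plate z-score of nuclear minus cytoplasmic receptor signal below a set negative limit, without overly bright fluorescence or cell loss, cut at about -3.5 in these data, passing the limit was not always enough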;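 further: z-score of nuclear minus cytoplasmic ring GR-EGFP intensity difference per well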
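Buffer or medium – tet-free medium with charcoal-stripped serum · Signal – automated 10x imaging of fixed Hoechst-stained cells · Also added – dexamethasone agonist, 1.0 µM final, for 30 min · Incubation – induction 48 h, compound 1 h, agonist 30 min · Read-out – GR-EGFP nuclear translocation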
Mdm2 ligase inh – Mdm2 E3 ligase (human) inhibition; cell-based MDM2 ubiquitination luciferase reporter, 2 h; 0 = plate control, 100 = twice control, blank-subtracted; 0.11% of 210,000 active; Q00987; signal enhancement, % at 5 µM;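 active means signal enhancement of 30% or more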;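 further: luminescence tracks abundance of the self-degrading MDM2-luciferase fusion protein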
Target sequence (Q00987 whole entry, looked up, the tested form may be a part): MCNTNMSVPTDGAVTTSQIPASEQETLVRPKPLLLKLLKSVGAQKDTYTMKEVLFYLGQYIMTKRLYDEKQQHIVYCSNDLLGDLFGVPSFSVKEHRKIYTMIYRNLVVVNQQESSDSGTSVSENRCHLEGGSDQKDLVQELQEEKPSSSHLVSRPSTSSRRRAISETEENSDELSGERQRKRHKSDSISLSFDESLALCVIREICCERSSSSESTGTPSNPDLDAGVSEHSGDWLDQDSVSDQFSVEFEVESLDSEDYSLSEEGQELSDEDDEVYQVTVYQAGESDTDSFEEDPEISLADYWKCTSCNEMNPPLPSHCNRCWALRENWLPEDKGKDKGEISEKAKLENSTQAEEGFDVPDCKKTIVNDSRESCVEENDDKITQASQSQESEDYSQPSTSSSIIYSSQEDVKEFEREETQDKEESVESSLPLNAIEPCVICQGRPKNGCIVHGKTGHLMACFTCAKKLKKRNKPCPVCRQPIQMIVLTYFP
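Material: Stable MDM2–luciferase fusion reporter cells | Amount: 2000 cells seeded into each well | Dosing: One concentration, 5 µM, with 0.2% DMSO | Incubation: 4 h cell settling then 2 h compound exposure, 37 °C | Measured by: Luciferase luminescence | Read-out basis: % enhancement relative to plate controls after blank subtraction | Benchmarks: Control and blank well means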
UPR XBP1 act – activators of adaptive arm of unfolded protein response (XBP1). CHO-XBP1 luciferase reporter, IRE1-XBP1 UPR activation, luminescence; percent of tunicamycin response, DMSO as zero. activation, % at 20 µM. 0.33% of 330,000 active;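 active means versus positive control, 20 µM dose yields 30% or more activation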;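 further: 100% = tunicamycin at 10 µg/mL and 0% = DMSO only wells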
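Material: CHO cell line with stable XBP1 luciferase reporter; buffer or medium: F12 medium containing 10% fetal bovine serum; compound: single point, 20 µM final compound, 1% DMSO; incubation: 6 h treatment, 37 °C; measured by: glow luminescence from Steady-Glo reagent; evaluation: activation, % of tunicamycin; control set: tunicamycin high, DMSO low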
UPR CHOP act – activators of apoptotic arm of unfolded protein response (CHOP) | CHO-CHOP luciferase reporter, UPR activation, luminescence; percent of tunicamycin response over DMSO baseline | activation, % at 10 µM | 0.34% of 330,000 active | AID 449763;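 active means at 10 µM dose, activation of 40% or more, normalized to positive control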;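 further: 100% = tunicamycin at 10 µg/mL and 0% = DMSO alone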
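Evaluation: % reporter activation, DMSO baseline versus tunicamycin full activation; System: CHO-CHOP luciferase reporter cell line; Input: 500 cells/well; Incubation: 6 h compound treatment, 37 °C; Measured by: Steady-Glo luciferase luminescence; Dosing: one dose, 10 µM in 0.5% DMSO; Buffer or medium: F12 medium, 10% FBS; Benchmarks: positive tunicamycin 10 µg/mL, negative DMSO alone.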
Beta2AR ag CP1 – agonists of human beta-2 adrenergic receptor | shares compounds with B2AR ag | Am2.2-beta2AR cells, FAP surface receptor, flow cytometry; hits give low values | percent response (surface receptor), % at 10 µM | 25% of 1,100 active | AID 540358;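 active means surface receptor percent response at or below 58%, roughly 3 SD from nonfluorescent compounds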
FAP fluor counter – counter-screen for beta-2AR agonists: fluorescence in Am2.2 cells; 1,100 tested, under 10 active; shares compounds with B2AR ag; AID 588765; FAP fluorogen flow cytometry, fluorescence counterscreen; hits give low values; calls only at 10 µM;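 active means percent response below a set limit in fluorescence channel 1 and below 50% in channel 8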
* marks the source's active call; other numbers are inactive results; i = inactive; . = no result given.

SMILES | B2AR ag | Mdm2-MdmX inh | Dynein transport | Mdm2 ligase inh | UPR XBP1 act | UPR CHOP act | Beta2AR ag CP1 | FAP fluor counter
Cc1ccc(S(=O)(=O)/N=C(\CN2CCOCC2)N2CCCC2)cc1 | 2 | 23 | -0.82 | -10 | -1 | 0 | . | .
CC(C)c1nc2oc3c(NCCO)ncnc3c2c2c1COC(C)(C)C2 | 5 | 17 | -0.93 | . | 4 | -1 | 114 | i
CCc1nc(Nc2ccccc2F)c2oc3ccccc3c2n1 | -11 | 18 | . | . | 9 | -1 | . | .
O=c1c2ccccc2[nH]c(=S)n1Cc1ccc2c(c1)OCO2 | -11 | 17 | 0.95 | 5 | 5 | 2 | . | .
CC(C)Oc1ccc(CN2CCC(n3nccc3NC(=O)C3CC3)CC2)cc1 | 3 | 26 | . | . | -5 | 0 | . | .
C=CCc1ccc(OCCOc2ccc(/C=N/n3cnnc3)cc2OCC)c(OC)c1 | 57* | 11 | -0.45 | -16 | -2 | -1 | 33* | i
COc1ccc(-c2n[nH]c(C)c2-c2ccc(Cl)cc2)c(O)c1 | 2 | 30 | -0.4 | 1 | -6 | -1 | . | .
COCCNC(=S)N/N=C(\C)c1ccc(Cl)s1 | 5 | -5 | -0.65 | . | 4 | 1 | 108 | i
NC(=O)c1ccccc1OCc1nnc(-c2ccccc2Br)o1 | -10 | -15 | . | . | 7 | 4 | 119 | i
O=C(O)c1c(C(=O)O)c(-c2ccc(F)cc2)n2c1CCC2 | -5 | 23 | . | . | 1 | -1 | . | .
COc1ccc(-c2sc3cc4c(cc3c2C#Cc2cncn2C)OCO4)cc1 | 56* | -9 | . | . | 4 | 2 | 90 | i
O=C(OCC(=O)N1CCc2ccccc21)[C@@H]1CC(O)CN1S(=O)(=O)c1ccc(Cl)cc1 (stereo partly specified) | -3 | 34 | . | . | -3 | 2 | . | .
COc1cc2nc(N3CCN(C(=O)C4COc5ccccc5O4)CC3)nc(N)c2cc1OC (stereo unspecified) | 7 | 46 | -0.59 | . | -2 | 1 | 100 | i
Cc1cc(SCC(=O)NCC(c2cccs2)N2CCOCC2)c(C)cc1Br (stereo unspecified) | 5 | 8 | . | . | -2 | 2 | . | .
O=C(COc1ccccc1Cl)NNC(=O)c1ccc(-n2cncn2)c([N+](=O)[O-])c1 | 2 | 3 | . | . | 0 | 3 | . | .
Cc1ccc(NC(=O)C(c2ccccc2)c2ccccc2)c(O)c1 | 48* | 33 | . | . | -2 | 0 | 104 | i
CN(Cc1cccs1)c1nc(-c2cccnc2)nc2ccccc12 | 103* | 9 | -0.2 | -8 | 3 | 0 | 2.7* | i
CN(C)S(=O)(=O)c1cccc(NC(=O)COC(=O)c2ccc3ccccc3n2)c1 | 10 | -7 | . | . | 0 | 2 | . | .
COc1ccc(NC(=O)Cn2nnc(-c3ccc(CN4CCOCC4)cc3)n2)c(OC)c1 | 6 | 8 | 2.1 | -9 | -1 | 1 | 106 | i
CCN1C[C@@H]2[C@@H]3C(=O)N(C)C(=O)[C@@H]3[C@](Cc3ccccc3)(C1=O)N2C(=O)c1ccc(Cl)cc1 | -6 | . | . | . | . | . | . | .
Cc1ccc(CNC(=O)COc2ccc(C)nc2[N+](=O)[O-])cc1 | -20 | 9 | 0.59 | -2 | 0 | -2 | . | .
O=C(COc1ccc(S(=O)(=O)N2CCOCC2)cc1)Nc1ccccc1F | 3 | 13 | . | . | 2 | 0 | 98 | i
O=C(CN1CCC(C(O)(c2ccccc2)c2ccccc2)CC1)Nc1ccccc1 | 2 | 6 | 0.24 | -6 | -1 | -1 | . | .
O=C(NCCCN1CCN(CCCNC(=O)c2ccc3c(c2)OCO3)CC1)c1ccc2c(c1)OCO2 | -1 | 6 | 0.3 | -17 | 0 | 0 | 103 | i
CCN(CC(=O)Nc1c(F)cccc1F)C(=O)c1cccc(S(=O)(=O)NCc2ccccc2)c1 | -1 | 26 | . | . | -3 | 3 | . | .
SMILES | B2AR ag | Mdm2-MdmX inh | Dynein transport | Mdm2 ligase inh | UPR XBP1 act | UPR CHOP act | Beta2AR ag CP1 | FAP fluor counter
Cc1ccc2c(c1)c1c(n2CC(O)CNC(CO)(CO)CO)CCCC1 (stereo unspecified) | 2 | 14 | -0.59 | -15 | -3 | -1 | . | .
CN(C(=O)COC(=O)c1ccc(=O)n(Cc2ccccc2)n1)C1CCCCC1 | -2 | -23 | . | . | -1 | -3 | . | .
CCc1c(C)c2ccc(OCC(=O)NCC3CCC(C(=O)O)CC3)c(C)c2oc1=O (stereo unspecified) | -3 | 21 | . | . | 0 | -1 | . | .
COc1ccc(S(=O)(=O)N(Cc2cccnc2)Cc2cc3ccccc3[nH]c2=O)cc1 | -5 | 14 | . | . | -9 | 5 | 152 | i
CCOC(=O)c1cn(C2CC2)c2c(F)c(NCCCN(C)C)c(F)cc2c1=O | 64* | -8 | . | . | 2 | -1 | 38* | i
CCN(CC)S(=O)(=O)c1ccc2c(c1)oc(=O)n2CC(=O)NC1CCCCC1 | 5 | 15 | . | . | -2 | -1 | . | .
COc1ccc2cc(C(c3nnnn3C3CCCC3)N3CCOCC3)c3nnnn3c2c1 (stereo unspecified) | -7 | -2 | 0.25 | -1 | 0 | 0 | . | .
CN(CC1COc2ccccc2O1)C(=O)c1ccc(Cl)c(S(=O)(=O)N2CCCCCC2)c1 (stereo unspecified) | 3 | 26 | . | . | -1 | 1 | . | .
COc1ccc(CN2CCNC(=O)C2CC(=O)N(C)C2CCOCC2)c(F)c1 (stereo unspecified) | 12 | 26 | . | . | -2 | 0 | . | .
Cc1cc(C(=O)N/N=C/c2ccc(-c3cccc(Cl)c3Cl)o2)n[nH]1 | 1 | 18 | -0.44 | . | 6 | 2 | . | .
O=C(c1ccc(-c2ccc([N+](=O)[O-])cc2)o1)N1CCCCCCC1 | 52* | -16 | . | . | 4 | 9 | 128 | i
COc1ccc(OC)c(C(=O)NC(CC(N)=O)c2ccc(N3CCN(c4ccccn4)CC3)c([N+](=O)[O-])c2)c1 (stereo unspecified) | 16 | 4 | . | . | 0 | 0 | 141 | i
COc1ccc(C2/C=C\CN(Cc3ccc(N(C)C)cc3)CC(=O)N2Cc2ccc(F)cc2)cc1 (stereo unspecified) | 97* | 20 | 0.45 | 10 | 0 | 0 | 27* | i
COC(=O)c1ccc(NC(=O)COc2ccc(S(=O)(=O)N3CCCCC3)cc2)cc1 | 87* | -7 | -0.0065 | -7 | -1 | -2 | 9.0* | i

Screening results: PubChem BioAssay, several laboratories
